Measles CPE = protection of cells from measles virus. actives 1.5% (n = 140,000). Measles virus-infected cells, CPE protection, absorbance. protection (pct of control), % at 4 µM; in the data active = protection mostly above about 24%, no sharp cut-off; inactive = mostly below about 26%
RAM inhibit = inhibitors of the yeast RAM network | S. cerevisiae dse1pr::URA3 reporter, 5-FOA growth OD615, 2 d; analog-sensitive cbk1-as2 kinase mutant strain | inhibition, % at 50 µM | actives 1.8% (n = 190,000);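 active = inhibition above a set limit, 3 SD over mean compound inhibition, cut at about 8.4% in these data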;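 note: inhibition rescues growth on 5-FOA so higher OD means more RAM inhibition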
Yeast lifespan up = yeast lifespan extension. S. cerevisiae growth with nicotinamide, OD615; deaD strain in restrictive glucose medium. AID 775. inhibition of the nicotinamide effect, % at 10 µM. actives 0.68% (n = 130,000);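 active = inhibition above a set limit, placed 3 SD over the median of all compounds, cut at about 26% in these data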
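Material: Modified budding yeast, DeaD strain | Medium: Restrictive glucose medium | Probe or stimulus: 1.5 mM nicotinamide | Dosing: Single dose 10 µM compound, 0.25% DMSO | Times: 48 h at 30 °C | Technique: OD615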
Phagocyt inh = macrophage phagocytosis inhibition. inhibition, % at 5 µM. J774A.1 macrophage IgG-bead phagocytosis, imaging. AID 1029. actives 0.07% (n = 110,000);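 active = inhibition above the mean of the plate negative controls plus 5 SD, cut at about 13% in these data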;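 note: phagocytic index as fraction of beads internalized from green versus red external bead signal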
BB579 growth dn = yeast BB579 growth reduction in restrictive medium; S. cerevisiae BB579 growth, OD615, 48 h; inhibition, % at 10 µM; actives 0.51% (n = 140,000); AID 804;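 active = inhibition above a set limit, 3 SD over the mean compound inhibition, cut at about 44% in these data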
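Test system: S. cerevisiae DeaD strain BB579 yeast; Medium: restrictive CSMM-D medium; Compound: one dose, 10 µM compound with 0.25% DMSO; Incubation: 4 h cell preincubation, 48 h compound exposure, 30 °C humidified; Signal: OD at 615 nm; Benchmarks: amphotericin B at 10 µg/mL as positive control.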
A number is an active result; n = inactive; x = not tested or not shown. Most compounds without a hit are left out; they make up all but 3.6% or so of the library.

SMILES	Measles CPE	RAM inhibit	Yeast lifespan up	Phagocyt inh	BB579 growth dn
CCn1c2ccccc2c2cc(NC(=O)c3ccccc3[N+](=O)[O-])ccc21	n	n	n	n	n
O=S(=O)([O-])CCC[n+]1c(SCCCS(=O)(=O)O)sc2ccc(Cl)cc21	35.5	n	n	n	n
Cc1nc(SC2CC(=O)N(c3ccccc3)C2=O)nc2c1CCCC2 (stereo not given)	75	n	n	n	n
CCc1n[nH]c(=S)n1/N=C/c1ccc2c(c1)OCO2	42	n	n	n	n
COc1cc(/C=C/C(=O)OCC(=O)NC(=O)NC(C)C)cc(S(=O)(=O)N2CCc3ccccc32)c1OC	x	n	x	x	x
CCOC(=O)c1c(C)n(OCc2ccccc2)c2ccc3nonc3c12	n	10	n	n	n
O=C(CCn1c(=O)oc2ccccc21)Nc1nc2ccccc2s1	40	n	n	n	n
Cc1ccc(NC(=O)COC(=O)CN2C(=O)COc3ccccc32)cc1	n	n	n	n	n
COc1ccc2c(c1)S/C(=C\C(=O)c1ccncc1)N2C	n	n	n	n	92.3
Nc1nccc(-c2ccc(-n3cccc3)cc2)n1	x	n	x	x	x
COc1ccc(-c2ncccc2OC(=O)C23CC4CC(CC(C4)C2)C3)cc1	n	n	n	n	n
C/C(N)=C(/C#N)C(=O)COC(=O)CC12CC3CC(CC(C3)C1)C2	n	n	n	x	n
Cc1ccc(NC(=O)c2c(C(F)(F)F)nn(C)c2SCc2ccc(Cl)cc2)cc1C	n	11.4	n	x	n
COc1ccc(Nc2ccc(N3C(=O)CCCC3=O)cc2[N+](=O)[O-])c(OC)c1	n	n	n	n	n
O=[N+]([O-])c1c(NCCCO)cc(SCc2ccco2)c2nonc12	n	n	n	n	n
Cc1noc(C)c1COc1ccc(C(=O)NCCc2ccccn2)cc1	x	n	x	x	x
COc1ccc(NC(=O)Cn2cnc3c(nnn3-c3ccc(C)cc3)c2=O)cc1	x	n	x	x	x
CCOC(=O)/C(=N\Nc1ccccc1Cl)N1CCN(Cc2ccccc2)CC1	n	n	n	n	59
O=C(CSc1cccc[n+]1[O-])c1cc(Cl)ccc1Cl	x	n	x	x	x
COc1ccc(/C=C/C(=O)NCCCc2ccccc2)cc1	n	n	n	n	n
CCCC(=O)NC(=S)Nc1ccc(N2CCN(C(=O)c3cccs3)CC2)cc1	x	n	x	x	x
COc1ccc(CCN(Cc2nc(-c3ccccc3)no2)Cc2nc(-c3ccccc3)no2)cc1OC	n	9.0	n	n	n
c1ccc(COc2ccc(OCCCn3cncn3)cc2)cc1	30	n	n	n	n
Cc1cc(C)cc(NC(=O)Cn2nnc3ccccc3c2=O)c1	x	n	x	x	x
O=C(NC1CCCC1)C1CCCN(S(=O)(=O)c2cccc3cccnc23)C1 (stereo not given)	n	8.7	n	n	n
SMILES	Measles CPE	RAM inhibit	Yeast lifespan up	Phagocyt inh	BB579 growth dn
O=C(c1ccc(-n2cnnn2)cc1)N(C1CCCCC1)C1CCCCC1	x	n	x	x	x
O=C(Nc1ccc(S(=O)(=O)Nc2nccs2)cc1)c1ccc(S(=O)(=O)N2CCOCC2)cc1	67	n	n	n	n
COC(=O)c1cn(C(=O)OC)c2ccccc12	49.1	n	n	n	n
Cc1ccc(Cn2cc(C(=O)c3ccc(F)cc3)c(=O)c3cc4c(cc32)OCCO4)cc1	n	10	n	x	n
CCCC[C@@H]1C[C@H]1[C@@H](NC(=O)c1cccs1)c1ccc(Cl)cc1	n	9.8	n	x	n
O=C(NCCCN1CCN(Cc2ccccc2)CC1)c1nnc(Cc2c(F)cccc2Cl)o1	39	n	n	n	n
O=C(COC(=O)/C=C/c1cccc(Br)c1)NCCC1=CCCCC1	n	9.8	n	n	n
CC1(C)Cc2c(sc3nc(N/N=C/c4ccccc4)[nH]c(=O)c23)CO1	21	n	n	n	n
COCCn1c(COc2ccc(OC)cc2)nc2ccccc21	n	n	n	n	n
N/C(Cc1ccc(Cl)cc1)=N\OC(=O)C1CCCCC1	n	n	n	n	99.8
CC1(C)CC(=O)C2=C(C1)OC(N)=C(C#N)C2c1cccs1 (stereo not given)	x	n	x	x	x
Cc1ccc(SC(C)C(=O)Nc2cccc(N(C)S(C)(=O)=O)c2)cc1 (stereo not given)	33	n	n	n	n
CC(C)N(C(=O)Cn1c(-c2ccccc2Cl)nc2ccccc21)c1ccccc1	34.0	n	n	n	n
COc1ccc(CCn2c(=O)[nH]c3cc(C(=O)N4CCN(c5ccccn5)CC4)ccc3c2=O)cc1OC	x	n	x	x	x
Oc1ccc(Br)cc1C=Nc1ccc2c3c(cccc13)CC2	n	10	n	n	n
CN(C)c1ccc(/C=C/C=C2/SC(=S)N(c3ccccc3)C2=O)cc1	n	11	n	x	n

Screens (PubChem BioAssay)
